Measured values of several laboratories.
Each line is one published result; the experiments were not run side by side.
Target: Calcium/calmodulin-dependent protein kinase type 1G (CAMK1G, Homo sapiens, UniProt Q96NX5)

N[C@@H]1CCN(c2nccc(-c3cnn4ncccc34)n2)C1
remaining binding (binding; 1 µM): 100%

FC(F)(F)Oc1cccc(-c2cnc3ccc(-c4ccncc4)nn23)c1
remaining binding (cell-free assay; competition with immobilised ligand; 5 µM): 73%

CC1CCCN1c1nccc(-c2cnn3ncccc23)n1 (stereo not shown)
remaining binding (binding; competition with immobilised ligand; 1 µM): 100%

O=C(NCC1CCOCC1)c1n[nH]cc1NC(=O)c1c(F)cccc1F
remaining binding (binding; competition with immobilised ligand; 1 µM): 96%

CN(C)c1ncc(F)c(-c2cnn3ncccc23)n1
remaining binding (binding; competition with immobilised ligand; 1 µM): 96%

COc1cnc(Nc2cccc(S(N)(=O)=O)c2)nc1N1CCN(c2ccccc2)C(=O)C1
remaining binding (binding; competition with immobilised ligand; 1 µM): 100%

CC(=O)N1CCC(c2ccc(C(=O)NC(=N)N)cc2C(F)(F)F)CC1
remaining binding (cell-free assay; competition with immobilised ligand; 1 µM): 100%

O=C(NCCCN1CCOCC1)c1ccc(Nc2ncc(Cl)c(-c3ccc(Cl)s3)n2)cc1
remaining binding (binding; competition with immobilised ligand; 1 µM): 74%

Nc1ncc2c(n1)-c1c([nH]c3ccc(C#CC4CC4)cc13)CCCC2
remaining binding (binding; competition with immobilised ligand; 1 µM): 87%

COCCOc1nc(-c2ccc(Cl)nc2)nc2c1CN(C(=O)c1ncn3ccccc13)CC2
remaining binding (cell-free assay; competition with immobilised ligand; 0.1 µM): 100%

C[C@@H](c1ccc(-n2cnc3c(N)ncnc32)cc1)N1CCc2nn(C)c(Cc3ccccc3)c2C1=O
remaining binding (binding; competition with immobilised ligand; 0.1 µM): 95%

F[C@@H]1CCN(c2nccc(-c3cnn4ncccc34)n2)C1
remaining binding (binding; 1 µM): 100%

CNCc1ccccc1-c1csc([C@H](C)Nc2nc(C)nc3cc(OC)c(OC)cc23)c1
remaining binding (cell-free assay; competition with immobilised ligand; 1 µM): 96%

O=C(c1ccc(Nc2nccc(-c3cc4ccccc4s3)n2)cc1)N1CCC(N2CCCC2)CC1
remaining binding (binding; competition with immobilised ligand; 1 µM): 72%

COc1cc(-c2cn(C3CCc4c(F)cccc4N(CC(F)(F)F)C3=O)nn2)ccc1-n1cnc(C)c1 (stereo not shown)
remaining binding (cell-free assay; competition with immobilised ligand; 1 µM): 100%

CN(c1nccc(-c2cnn3ncccc23)n1)C1CC1
remaining binding (binding; 1 µM): 100%

COc1cc(-c2cn(C3CCc4ccccc4N(CC(F)(F)F)C3=O)nn2)ccc1-n1ccc(C)n1 (stereo not shown)
remaining binding (cell-free assay; competition with immobilised ligand; 1 µM): 100%

COc1ccnn2ncc(-c3ccnc(N(C)C)n3)c12
remaining binding (binding; 1 µM): 100%

O=C(c1ccc(Nc2ncc(Cl)c(-c3cc4ccccc4s3)n2)cc1)N1CCC(N2CCCC2)CC1
remaining binding (binding; competition with immobilised ligand; 1 µM): 82%

COc1ncc2cc3ccccc3nc2c1C#N
remaining binding (cell-free assay; competition with immobilised ligand; 5 µM): 89%

N#Cc1ccc(Nc2ccc3[nH]c(=O)[nH]c3c2)c(Cl)c1
remaining binding (cell-free assay; competition with immobilised ligand; 1 µM): 100%

C[C@H]1CCN(c2nccc(-c3cnn4ncccc34)n2)C1
remaining binding (binding; 1 µM): 97%
